The source made the active and inactive calls. No cut-off for these calls is given here.
Assays:
Format in all cases: functional
Pseudomonas aeruginosa = test: Antimicrobial activity against Pseudomonas aeruginosa after 18 to 20 hrs at 37degC by disc diffusion method
Procedure, shortened: (§1)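 Agar diffusion disc assay: bacterial inoculum of 1 × 10⁸ bacteria/mL spread on Mueller Hinton agar. 6 mm filter paper discs loaded with sample dissolved in DMSO. Chloramphenicol at 10 mcg/disc served as control. Plates incubated 18–20 h at 37 °C. Read-out was the zone of inhibition in mm.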

Escherichia coli = test: Antimicrobial activity against Escherichia coli after 18 to 20 hrs at 37degC by disc diffusion method; procedure, shortened: as §1
Bacillus subtilis = test: Antimicrobial activity against Bacillus subtilis after 18 to 20 hrs at 37degC by disc diffusion method; procedure, shortened: as §1
Aspergillus niger = test: Antimicrobial activity against Aspergillus niger after 18 to 20 hrs at 37degC by disc diffusion method
Procedure, shortened: (§2)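 Fungal inoculum of 1 × 10⁶/mL spread on potato dextrose agar. 6 mm filter paper discs received sample dissolved in DMSO. Nystatin at 100 U/disc was the antifungal control. Plates incubated 18–20 h at 37 °C, then the zone of inhibition was measured in mm.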

Staphylococcus aureus = test: Antimicrobial activity against Staphylococcus aureus after 18 to 20 hrs at 37degC by disc diffusion method; procedure, shortened: as §1
Candida albicans = test: Antimicrobial activity against Candida albicans after 18 to 20 hrs at 37degC by disc diffusion method; procedure, shortened: as §2

## COc1c(F)c(F)cc2c(=O)c(C(=O)NNC(=S)Nc3cccc(C)c3)cn(C3CC3)c12
Pseudomonas aeruginosa
  diameter of the inhibition zone (DIZ): inactive
Escherichia coli
  diameter of the inhibition zone (DIZ): inactive
Bacillus subtilis
  diameter of the inhibition zone (DIZ): inactive
Aspergillus niger
  diameter of the inhibition zone (DIZ): inactive
Staphylococcus aureus
  diameter of the inhibition zone (DIZ): inactive
Candida albicans
  diameter of the inhibition zone (DIZ): inactive

## COc1c(F)c(F)cc2c(=O)c(-c3nnc(Nc4cccc(C)c4)o3)cn(C3CC3)c12
Pseudomonas aeruginosa
  diameter of the inhibition zone (DIZ): inactive
Escherichia coli
  diameter of the inhibition zone (DIZ): inactive
Bacillus subtilis
  diameter of the inhibition zone (DIZ): 21 mm
Aspergillus niger
  diameter of the inhibition zone (DIZ): inactive
Staphylococcus aureus
  diameter of the inhibition zone (DIZ): inactive
Candida albicans
  diameter of the inhibition zone (DIZ): inactive

## O=C(N[C@H](CO)[C@H](O)c1ccc([N+](=O)[O-])cc1)C(Cl)Cl [CHLORAMPHENICOL]
Pseudomonas aeruginosa
  diameter of the inhibition zone (DIZ): 24.68 mm
Escherichia coli
  diameter of the inhibition zone (DIZ): 29.14 mm
Bacillus subtilis
  diameter of the inhibition zone (DIZ): 30.11 mm
Staphylococcus aureus
  diameter of the inhibition zone (DIZ): 32.8 mm

## COc1c(F)c(F)cc2c(=O)c(-c3nnc(Nc4ccccc4C)o3)cn(C3CC3)c12
Pseudomonas aeruginosa
  diameter of the inhibition zone (DIZ): inactive
Escherichia coli
  diameter of the inhibition zone (DIZ): inactive
Bacillus subtilis
  diameter of the inhibition zone (DIZ): inactive
Aspergillus niger
  diameter of the inhibition zone (DIZ): inactive
Staphylococcus aureus
  diameter of the inhibition zone (DIZ): inactive
Candida albicans
  diameter of the inhibition zone (DIZ): inactive

## COc1c(F)c(F)cc2c(=O)c(-c3nnc(Nc4cccc(C)c4)s3)cn(C3CC3)c12
Pseudomonas aeruginosa
  diameter of the inhibition zone (DIZ): 27.1 mm
Escherichia coli
  diameter of the inhibition zone (DIZ): 23.8 mm
Bacillus subtilis
  diameter of the inhibition zone (DIZ): inactive
Aspergillus niger
  diameter of the inhibition zone (DIZ): inactive
Staphylococcus aureus
  diameter of the inhibition zone (DIZ): inactive
Candida albicans
  diameter of the inhibition zone (DIZ): inactive

## COc1c(F)c(F)cc2c(=O)c(-c3n[nH]c(=S)n3-c3ccccc3C)cn(C3CC3)c12
Pseudomonas aeruginosa
  diameter of the inhibition zone (DIZ): inactive
Escherichia coli
  diameter of the inhibition zone (DIZ): inactive
Bacillus subtilis
  diameter of the inhibition zone (DIZ): inactive
Aspergillus niger
  diameter of the inhibition zone (DIZ): 20.8 mm
Staphylococcus aureus
  diameter of the inhibition zone (DIZ): 21.2 mm
Candida albicans
  diameter of the inhibition zone (DIZ): inactive

## COc1c(F)c(F)cc2c(=O)c(-c3nnc(Nc4ccc(Cl)cc4)s3)cn(C3CC3)c12
Pseudomonas aeruginosa
  diameter of the inhibition zone (DIZ): inactive
Escherichia coli
  diameter of the inhibition zone (DIZ): inactive
Bacillus subtilis
  diameter of the inhibition zone (DIZ): 28 mm
Aspergillus niger
  diameter of the inhibition zone (DIZ): inactive
Staphylococcus aureus
  diameter of the inhibition zone (DIZ): 21 mm
Candida albicans
  diameter of the inhibition zone (DIZ): 22 mm

## COc1c(F)c(F)cc2c(=O)c(-c3nnc(Nc4ccccc4)s3)cn(C3CC3)c12
Pseudomonas aeruginosa
  diameter of the inhibition zone (DIZ): 22 mm
Escherichia coli
  diameter of the inhibition zone (DIZ): 24 mm
Bacillus subtilis
  diameter of the inhibition zone (DIZ): 27 mm
Aspergillus niger
  diameter of the inhibition zone (DIZ): 26.1 mm
Staphylococcus aureus
  diameter of the inhibition zone (DIZ): 17 mm
Candida albicans
  diameter of the inhibition zone (DIZ): 16.3 mm

## COc1c(F)c(F)cc2c(=O)c(-c3nnc(Nc4ccccc4C)s3)cn(C3CC3)c12
Pseudomonas aeruginosa
  diameter of the inhibition zone (DIZ): inactive
Escherichia coli
  diameter of the inhibition zone (DIZ): inactive
Bacillus subtilis
  diameter of the inhibition zone (DIZ): inactive
Aspergillus niger
  diameter of the inhibition zone (DIZ): inactive
Staphylococcus aureus
  diameter of the inhibition zone (DIZ): inactive
Candida albicans
  diameter of the inhibition zone (DIZ): inactive

## COc1c(F)c(F)cc2c(=O)c(-c3n[nH]c(=S)n3-c3cccc(C)c3)cn(C3CC3)c12
Pseudomonas aeruginosa
  diameter of the inhibition zone (DIZ): inactive
Escherichia coli
  diameter of the inhibition zone (DIZ): inactive
Bacillus subtilis
  diameter of the inhibition zone (DIZ): inactive
Aspergillus niger
  diameter of the inhibition zone (DIZ): 21.8 mm
Staphylococcus aureus
  diameter of the inhibition zone (DIZ): 19.8 mm
Candida albicans
  diameter of the inhibition zone (DIZ): inactive

## COc1c(F)c(F)cc2c(=O)c(C(=O)NNC(=S)Nc3ccccc3)cn(C3CC3)c12
Pseudomonas aeruginosa
  diameter of the inhibition zone (DIZ): 24.2 mm
Escherichia coli
  diameter of the inhibition zone (DIZ): 24.1 mm
Bacillus subtilis
  diameter of the inhibition zone (DIZ): 24.1 mm
Aspergillus niger
  diameter of the inhibition zone (DIZ): inactive
Staphylococcus aureus
  diameter of the inhibition zone (DIZ): 23.9 mm
Candida albicans
  diameter of the inhibition zone (DIZ): 14.2 mm

## COc1c(F)c(F)cc2c(=O)c(C(=O)NNC(=S)Nc3ccc(Cl)cc3)cn(C3CC3)c12
Pseudomonas aeruginosa
  diameter of the inhibition zone (DIZ): 22.6 mm
Escherichia coli
  diameter of the inhibition zone (DIZ): 15 mm
Bacillus subtilis
  diameter of the inhibition zone (DIZ): 15.1 mm
Aspergillus niger
  diameter of the inhibition zone (DIZ): inactive
Staphylococcus aureus
  diameter of the inhibition zone (DIZ): 15.9 mm
Candida albicans
  diameter of the inhibition zone (DIZ): inactive

## COc1ccc(NC(=S)NNC(=O)c2cn(C3CC3)c3c(OC)c(F)c(F)cc3c2=O)cc1
Pseudomonas aeruginosa
  diameter of the inhibition zone (DIZ): 22.8 mm
Escherichia coli
  diameter of the inhibition zone (DIZ): 16.6 mm
Bacillus subtilis
  diameter of the inhibition zone (DIZ): 15.3 mm
Aspergillus niger
  diameter of the inhibition zone (DIZ): inactive
Staphylococcus aureus
  diameter of the inhibition zone (DIZ): 14.3 mm
Candida albicans
  diameter of the inhibition zone (DIZ): inactive

## COc1ccc(Nc2nnc(-c3cn(C4CC4)c4c(OC)c(F)c(F)cc4c3=O)o2)cc1
Escherichia coli
  diameter of the inhibition zone (DIZ): inactive
Bacillus subtilis
  diameter of the inhibition zone (DIZ): 26.7 mm
Aspergillus niger
  diameter of the inhibition zone (DIZ): 28.1 mm
Staphylococcus aureus
  diameter of the inhibition zone (DIZ): 28 mm
Candida albicans
  diameter of the inhibition zone (DIZ): 25.3 mm

## COc1ccc(Nc2nnc(-c3cn(C4CC4)c4c(OC)c(F)c(F)cc4c3=O)s2)cc1
Pseudomonas aeruginosa
  diameter of the inhibition zone (DIZ): inactive
Escherichia coli
  diameter of the inhibition zone (DIZ): inactive
Bacillus subtilis
  diameter of the inhibition zone (DIZ): inactive
Aspergillus niger
  diameter of the inhibition zone (DIZ): inactive
Staphylococcus aureus
  diameter of the inhibition zone (DIZ): inactive
Candida albicans
  diameter of the inhibition zone (DIZ): inactive

## COc1c(F)c(F)cc2c(=O)c(-c3nnc(Nc4ccc(Cl)cc4)o3)cn(C3CC3)c12
Pseudomonas aeruginosa
  diameter of the inhibition zone (DIZ): 26.1 mm
Escherichia coli
  diameter of the inhibition zone (DIZ): inactive
Bacillus subtilis
  diameter of the inhibition zone (DIZ): 24.6 mm
Staphylococcus aureus
  diameter of the inhibition zone (DIZ): 21.06 mm
Candida albicans
  diameter of the inhibition zone (DIZ): 22.5 mm

## COc1c(F)c(F)cc2c(=O)c(-c3nnc(Nc4ccccc4)o3)cn(C3CC3)c12
Escherichia coli
  diameter of the inhibition zone (DIZ): inactive
Bacillus subtilis
  diameter of the inhibition zone (DIZ): 25.4 mm
Aspergillus niger
  diameter of the inhibition zone (DIZ): 14.7 mm
Staphylococcus aureus
  diameter of the inhibition zone (DIZ): 18.8 mm

## COc1c(F)c(F)cc2c(=O)c(-c3n[nH]c(=S)n3-c3ccccc3)cn(C3CC3)c12
Pseudomonas aeruginosa
  diameter of the inhibition zone (DIZ): inactive
Escherichia coli
  diameter of the inhibition zone (DIZ): inactive
Bacillus subtilis
  diameter of the inhibition zone (DIZ): inactive
Aspergillus niger
  diameter of the inhibition zone (DIZ): 19.9 mm
Staphylococcus aureus
  diameter of the inhibition zone (DIZ): 21 mm
Candida albicans
  diameter of the inhibition zone (DIZ): inactive

## COc1ccc(-n2c(-c3cn(C4CC4)c4c(OC)c(F)c(F)cc4c3=O)n[nH]c2=S)cc1
Pseudomonas aeruginosa
  diameter of the inhibition zone (DIZ): inactive
Escherichia coli
  diameter of the inhibition zone (DIZ): inactive
Bacillus subtilis
  diameter of the inhibition zone (DIZ): inactive
Aspergillus niger
  diameter of the inhibition zone (DIZ): 21.6 mm
Staphylococcus aureus
  diameter of the inhibition zone (DIZ): 23.4 mm
Candida albicans
  diameter of the inhibition zone (DIZ): inactive

## COc1c(F)c(F)cc2c(=O)c(-c3n[nH]c(=S)n3-c3ccc(Cl)cc3)cn(C3CC3)c12
Pseudomonas aeruginosa
  diameter of the inhibition zone (DIZ): inactive
Escherichia coli
  diameter of the inhibition zone (DIZ): inactive
Bacillus subtilis
  diameter of the inhibition zone (DIZ): inactive
Aspergillus niger
  diameter of the inhibition zone (DIZ): 21.5 mm
Staphylococcus aureus
  diameter of the inhibition zone (DIZ): 22.2 mm
Candida albicans
  diameter of the inhibition zone (DIZ): inactive

## NYSTATIN
Aspergillus niger
  inhibition zone (IZ): 21.1 mm

## COc1c(F)c(F)cc2c(=O)c(C(=O)NNC(=S)Nc3ccccc3C)cn(C3CC3)c12
Pseudomonas aeruginosa
  diameter of the inhibition zone (DIZ): 20.1 mm
Escherichia coli
  diameter of the inhibition zone (DIZ): 18.5 mm
Bacillus subtilis
  diameter of the inhibition zone (DIZ): 20.1 mm
Aspergillus niger
  diameter of the inhibition zone (DIZ): 18 mm
Staphylococcus aureus
  diameter of the inhibition zone (DIZ): 17.2 mm

Source: ChEMBL document CHEMBL1287793, “Green synthesis and biological evaluation of some novel azoles as antimicrobial agents” (2010)
